Bioassay records (PubChem)
PKD1 kinase inh: blocks activity of human protein kinase D1. PKD1 kinase fluorescence polarization assay. inhibition, % (concentration not given with the values). hit rate 0.056% among 200,000. AID 797
EBV gp42 block: blocks Epstein-Barr virus glycoprotein 42 binding; AID 1085; inhibition, % (tested at 21.74 µM); hit rate 0.42% among 220,000; Fluorescence polarization binding assay, mP read-out
Target sequence (Q1HVG2 whole entry, looked up): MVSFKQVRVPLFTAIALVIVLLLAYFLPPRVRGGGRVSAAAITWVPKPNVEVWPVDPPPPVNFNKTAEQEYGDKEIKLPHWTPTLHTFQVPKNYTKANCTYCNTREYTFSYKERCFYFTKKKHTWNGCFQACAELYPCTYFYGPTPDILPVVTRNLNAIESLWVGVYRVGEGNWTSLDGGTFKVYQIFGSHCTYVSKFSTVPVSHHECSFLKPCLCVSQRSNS
Runt-CBFb FRET: Runt domain-CBFb interaction inhibition; Q01196+Q13951; hit rate 0.46% among 220,000; Cerulean-Runt/Venus-CBFb FRET ratio 530/480, 1 h; inhibition, % at 20 µM;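 active = inhibition over about 50% at 20 µM in the single-dose screen, limit read from the data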;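 note: 0% = DMSO wells and 100% = excess unlabeled CBFb competitor control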
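Buffer or medium: Tris pH 7.5 buffer with BSA. Assay system: Cerulean-labeled Runt domain protein. Amount: each fluorescent fusion protein 100 nM. Read-out basis: loss of energy transfer signal. Incubation: 1 h compound exposure, room temperature. Probe or stimulus: Venus-CBFb binding partner, 100 nM. Detection: FRET, excitation 422 nm, emission at 530 and 480 nm.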
Runt-SMMHC FRET: inhibitors of human RUNX1 Runt domain binding to CBFb-SMMHC | inhibition, % at 20 µM | Q01196+Q13951 | Cerulean-Runt/Venus-CBFb-SMMHC FRET ratio 530/480, 1 h | hit rate 0.74% among 220,000;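 active = mean inhibition across duplicate retests at 20 µM reaching about 50%, limit read from the data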;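 note: 0% = DMSO wells and 100% = wells with excess untagged CBFb-SMMHC; inhibitors lower the FRET ratio by blocking Runt binding to CBFb-SMMHC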
MEX-5 binding: C. elegans MEX-5 TCR-2 RNA binding activity; Q9XUB2; MEX-5/FITC-TCR2 RNA binding, fluorescence polarization; active compounds read low; activity score (negative = inhibition of binding), % at 10 µM; hit rate 0.38% among 300,000; AID 1832;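 active = inhibition past about -25% in most replicates, and total fluorescence under double the plate's negative control median, limit read from the data; inconclusive = replicates evenly split on the limit, or fluorescence at least double controls; inactive = too little inhibition in most replicates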;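 note: 0% = DMSO and -100% = 5 µM competing unlabeled TCR2 RNA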
Target sequence (Q9XUB2 whole entry, looked up): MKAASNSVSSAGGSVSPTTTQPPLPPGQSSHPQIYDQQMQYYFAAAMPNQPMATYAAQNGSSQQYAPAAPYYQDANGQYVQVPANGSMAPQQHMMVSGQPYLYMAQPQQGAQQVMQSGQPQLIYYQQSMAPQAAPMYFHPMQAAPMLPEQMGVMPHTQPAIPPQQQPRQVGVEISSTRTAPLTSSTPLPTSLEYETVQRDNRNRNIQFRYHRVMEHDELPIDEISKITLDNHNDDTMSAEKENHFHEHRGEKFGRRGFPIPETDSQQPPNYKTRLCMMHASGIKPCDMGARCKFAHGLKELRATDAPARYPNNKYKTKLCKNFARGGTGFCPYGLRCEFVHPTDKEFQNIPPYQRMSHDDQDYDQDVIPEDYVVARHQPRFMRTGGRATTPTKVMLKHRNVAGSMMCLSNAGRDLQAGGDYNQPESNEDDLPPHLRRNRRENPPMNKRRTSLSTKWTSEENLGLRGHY
RanGTP-Imp inh: inhibitors of RanGTP-importin-beta interaction, primary screen, biochemical, FRET, CFP-Ran, YFP-importin-beta, homogeneous | inhibition, % (test concentration not listed) | AID 2216 | cell-free CFP-Ran/YFP-importin-beta FRET ratio | hit rate 1.1% among 300,000;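 active = more than half of the replicate wells show a fall in the fluorescence ratio signal beyond about 16%, limit read from the data, passing the limit was not always enough; inconclusive = exactly half of the replicate wells pass the set limit; inactive = fewer than half of replicates pass the limit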;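 note: 0% = DMSO wells and 100% = Ran loaded with GDP instead of GTP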
The depositor's hits bear a star; u = inconclusive; x = no result given. Compounds with a hit are over-represented: about 2% of the library has one in this group of screens. Cut-off read from the data, not from the text of the source, unless noted: active = inhibition above about 50%; inactive = the rest.

SMILES | PKD1 kinase inh | EBV gp42 block | Runt-CBFb FRET | Runt-SMMHC FRET | MEX-5 binding | RanGTP-Imp inh
O=C1ON=C(c2ccccc2)/C1=C/c1ccco1 | -7 | -10 | 7 | -10 | -6 | 0
CC(C)(C)c1csc(NC(=O)Cc2ccc(S(=O)(=O)N3CCOCC3)s2)n1 | x | x | x | x | -4 | 2
COc1ccc(/C(O)=C2/C(=O)C(=O)N(CCN3CCOCC3)C2c2ccccn2)cc1OC (stereo not drawn) | 2 | 1 | 1 | 12 | -1 | 29*
O=C(CC1Nc2c3ccccc3nc(=S)n2C1=O)NC1CCCCC1 (stereo not drawn) | 2 | 0 | 0 | 0 | 0 | -2
N#C/C(=C\c1c(N(Cc2ccccc2)Cc2ccccc2)nc2ccccn2c1=O)C(N)=O | 5 | 11 | 3 | 7 | 3 | 0
O=C(N/N=C/c1oc(O)c2ccccc12)c1ccccc1O | -3 | -8 | 1 | -1 | -34* | -2
O=C(CNS(=O)(=O)c1ccccc1)N1CCN(Cc2ccccc2)CC1 | x | x | x | x | 1 | 0
FC(F)(F)c1cc(-c2cccs2)nc2cc(-c3ccccc3)nn12 | 1 | -11 | 2 | -3 | x | 46*
CCCCOc1ccc(OC(=O)Nc2cc(Cl)ccc2OC)cc1 | x | -1 | 1 | 0 | -1 | 0
O=c1c2ccccc2[nH]c(=S)n1CCCn1ccnc1 | x | x | x | x | 2 | -5
CC(C)c1ccc(CNC(=O)C2CCCN2S(=O)(=O)c2ccccc2)cc1 (stereo not drawn) | x | x | x | x | 2 | -1
COc1cc(OC)c(OC)cc1/C=N/Nc1ncnc2c1[nH]c1ccccc12 | 2 | -12 | 20 | 75* | -8 | u
FC(F)(F)c1cccc(-c2nc3nc(Cl)c(Cl)nc3[nH]2)c1 | x | 13 | 21 | 43 | -6 | 43*
Cc1cccc(NCN2C(=O)c3ccncc3C2=O)n1 | -12 | -10 | -2 | 0 | -2 | 19*
N=c1c(S(=O)(=O)c2ccc(F)cc2)cc2c(=O)n3ccccc3nc2n1CC1CCCO1 (stereo not drawn) | x | x | x | x | -3 | 175*
N#C/C(=C\c1ccc(C(=O)O)cc1)c1ccccn1 | -11 | -6 | 0 | 0 | 1 | u
CCOC(=O)C1=C2NC(=O)c3ccccc3N2C(=O)C1 | -7 | -8 | 2 | 8 | -31* | 2
N#Cc1c(N)n(CCNC(=O)c2ccccc2)c2nc3ccccc3nc12 | -8 | -27 | 111* | 76* | 0 | 58*
N#C/C(=C\c1c(Cl)cccc1Cl)c1nc2ccccc2o1 | 13 | -7 | 5 | 4 | 2 | -1
O=C1CCc2cc(NS(=O)(=O)c3ccc(Br)cc3)cc3c2N1CC3 | x | x | x | x | 0 | -3
COc1cc(C2CC(C(F)(F)F)n3ncc(C(=O)O)c3N2)cc(OC)c1OC (stereo not drawn) | -13 | 173* | 1 | 0 | 1 | 0
COc1ccc(OC)c(S(=O)(=O)Nc2cc(C)on2)c1 | x | x | x | x | 4 | 5
O=C(O)c1ccc(S(=O)(=O)N2CCCCCC2)cc1 | 0 | -5 | 3 | -1 | 0 | 2
COC(=O)C(Cc1ccccc1)P(=O)(c1ccccc1)c1ccccc1 (stereo not drawn) | -10 | 2 | -2 | 2 | -2 | -1
COc1ccc(S(=O)(=O)N(C)CC(=O)NCCN2CCOCC2)cc1C | x | x | x | x | 4 | -7
SMILES | PKD1 kinase inh | EBV gp42 block | Runt-CBFb FRET | Runt-SMMHC FRET | MEX-5 binding | RanGTP-Imp inh
N#Cc1cccnc1N1CCN(C(=O)c2ccco2)CC1 | x | -6 | -3 | -2 | 2 | 3
CCn1c(=N)c(C(=O)OC)cc2c(=O)n3ccccc3nc21 | x | x | 27 | 40 | x | x
COc1ccc(OCCNC(=O)c2ccc(C)cc2)cc1 | x | x | x | x | 0 | 0
Cc1ccc(Sc2ncccc2C(=O)NCc2cc([N+](=O)[O-])ccc2O)cc1C | x | x | x | x | 1 | 2
COc1ccc(OC)c(CN2CCN(Cc3cc(=O)oc4cc(O)ccc34)CC2)c1 | x | x | x | x | 0 | 61*
COc1ccc(NC(=O)Cn2c(=O)cnc3ccccc32)cc1S(=O)(=O)N1CCCCC1 | x | x | x | x | -1 | 1
Cc1cccc2c(C(=O)O)c3cccc(C)c3nc12 | x | x | x | x | 1 | u
CCCC1=NN2C(=N)/C(=C\c3ccc(SCc4ccco4)o3)C(=O)N=C2S1 | 6 | -25 | 24 | -2 | -16 | 10
CCCn1c(=NC(=O)c2ccc3c(c2)OCO3)c(C#N)cc2c(=O)n3cccc(C)c3nc21 | x | x | 125* | 67* | x | x
COc1ccc(OC)c(CCNC(=O)CC2(CC3=NS(=O)(=O)c4ccccc4N3)CCCC2)c1 | x | x | x | x | 2 | -1
O=[N+]([O-])/C(C(Cl)=C(Cl)Cl)=C1\Nc2ccccc2O1 | x | -11 | 8 | 6 | -2 | 3
COc1ccc(-c2nc(CS(=O)CC(=O)NCc3cccnc3)c(C)o2)cc1 (stereo not drawn) | -9 | 136* | 4 | -4 | -2 | -4
Cc1ccc(S(=O)(=O)C(C#N)c2nc3ccccc3nc2N2CCC(C)CC2)cc1 (stereo not drawn) | -11 | -35 | -11 | -38 | u | 8
COc1ccc(S(=O)(=O)N2CCC(C(=O)NC3CCCCC3)CC2)cc1C | x | x | x | x | -1 | u
O=C(C1=C(O)C(=O)N(CCCN2CCOCC2)C1c1ccccn1)c1cc2ccccc2o1 (stereo not drawn) | -5 | -11 | 2 | 20 | 0 | 2
O=C(O)C1CCN(C(=O)c2ccc3c(c2)OCO3)CC1 | x | x | x | x | 2 | 1
Cc1ccsc1C1NC(=O)c2c(sc3c2CCN(C)C3)N1 (stereo not drawn) | -6 | -6 | 106* | 73* | -5 | 132*
CCn1c2ccccc2c2cc(NC(=O)C(=O)N3CCOCC3)ccc21 | 1 | -4 | 5 | -6 | -2 | -4
CC1=Nc2ccc(C)c3nc(C)cc(c23)N1c1ccc(C)cc1 | -3 | -16 | x | x | 0 | 65*
O=C(NC(=S)N1CCCCC1c1cccnc1)c1ccc(F)cc1 (stereo not drawn) | x | x | x | x | -3 | 19*
Cc1ccc(N2C=Nc3ccc(C)c4nc(C)cc2c34)cc1 | -2 | -12 | 52* | 60* | -5 | 99*
NC(=O)c1c(NC(=O)Cn2nc(C(=O)O)c3ccccc3c2=O)sc2c1CCC2 | x | -5 | -2 | 1 | 0 | u
Cc1cccn2c(=O)c(/C=C(\C#N)C(=O)NC3CCS(=O)(=O)C3)c(N3CC(C)OC(C)C3)nc12 (stereo not drawn) | x | -6 | 12 | 103* | 1 | u
Cc1ccc[n+](CC(=O)Nc2ccc([N+](=O)[O-])cc2Cl)c1 | -1 | -20 | 0 | 9 | 0 | 176*
N=C1S/C(=C\c2ccc(-c3cccc(Cl)c3)o2)C(=O)N1c1nccs1 | -6 | 76* | 40 | 12 | 0 | -13
CCOC(=O)C1CCCN(C(=O)c2ccc3c(=O)n(Cc4ccccc4OC)c(=S)[nH]c3c2)C1 (stereo not drawn) | x | x | x | x | -4 | 1
CC(C)N1CCc2c(sc(NC(=O)CCS(=O)(=O)c3ccccc3)c2C(N)=O)C1 | x | x | x | x | 2 | 153*
